Measured values taken from ChEMBL document CHEMBL4765234 (J Med Chem, 2016).
≈ marks a conversion by molar mass, not a printed value. Calls of active or inactive are those of the source. No cut-off for these calls is given here.

Key:
[1] = target: T1, Voltage-gated inwardly rectifying potassium channel KCNH2 (Homo sapiens, UniProt Q12809); assay: Inhibition of human ERG
[2] = Drug metabolism in rat hepatocytes assessed as glucuronidation by LC-MS/MS analysis; assay type: ADME, cell-based, Hepatocyte
[3] = target: T2, Peroxisome proliferator-activated receptor delta (Homo sapiens, UniProt Q03181); assay: Agonist activity at human Gal4-fused PPARdelta LBD expressed in African green monkey CV1 cells cotransfected with pRL-SV40 plasmid measured after 24 hrs by luciferase reporter gene assay; assay type: cell-based, CV-1
T2 sequence (Q03181 whole entry): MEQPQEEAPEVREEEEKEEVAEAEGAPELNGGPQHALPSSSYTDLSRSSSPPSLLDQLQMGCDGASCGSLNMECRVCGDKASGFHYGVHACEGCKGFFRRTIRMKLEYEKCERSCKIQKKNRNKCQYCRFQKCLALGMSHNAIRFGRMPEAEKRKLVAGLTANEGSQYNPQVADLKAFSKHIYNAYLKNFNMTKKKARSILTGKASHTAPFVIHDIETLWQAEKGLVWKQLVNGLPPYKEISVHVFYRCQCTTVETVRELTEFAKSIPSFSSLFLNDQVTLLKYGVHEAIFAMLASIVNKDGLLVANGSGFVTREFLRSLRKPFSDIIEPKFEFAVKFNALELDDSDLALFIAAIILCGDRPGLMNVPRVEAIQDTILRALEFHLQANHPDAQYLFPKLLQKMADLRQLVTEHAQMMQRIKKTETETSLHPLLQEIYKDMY
How it was run: (§1)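 CV1 African green monkey kidney cells were cotransfected, in DMEM with 5% charcoal-stripped FBS, with two plasmids: an SV40-driven Gal4 DBD–PPARα or PPARδ LBD hybrid, and a 5×Gal4-element firefly luciferase reporter. Cells were replated at 15000/well for 4 h, then exposed to 0.17 nM–10 μM in half-log steps for 24 h. Luciferase was read, normalized to maximum from 10 μM reference agonist, and fit by a 4-parameter model.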

[4] = target: T3, Peroxisome proliferator-activated receptor delta (Homo sapiens) (UniProt Q03181); assay: Agonist activity at human Gal4-fused PPARdelta LBD expressed in African green monkey CV1 cells cotransfected with pRL-SV40 plasmid assessed as maximum efficacy measured after 24 hrs by luciferase reporter gene assay relative to control; assay type: cell-based; settings: CV-1; how it was run: as §1
T3 sequence (whole entry): T2 sequence (Q03181 whole entry)

RXR alpha/PPAR gamma = target: T4, RXR alpha/PPAR gamma (Homo sapiens, UniProt P19793+P37231); assay: Agonist activity at human CMV-fused […]/RXRalpha (unknown origin) expressed in African green monkey CV1 cells transfected with luciferase plasmid measured after 24 hrs by luciferase reporter gene assay; assay type: cell-based, CV-1
T4 sequence (P37231 whole entry): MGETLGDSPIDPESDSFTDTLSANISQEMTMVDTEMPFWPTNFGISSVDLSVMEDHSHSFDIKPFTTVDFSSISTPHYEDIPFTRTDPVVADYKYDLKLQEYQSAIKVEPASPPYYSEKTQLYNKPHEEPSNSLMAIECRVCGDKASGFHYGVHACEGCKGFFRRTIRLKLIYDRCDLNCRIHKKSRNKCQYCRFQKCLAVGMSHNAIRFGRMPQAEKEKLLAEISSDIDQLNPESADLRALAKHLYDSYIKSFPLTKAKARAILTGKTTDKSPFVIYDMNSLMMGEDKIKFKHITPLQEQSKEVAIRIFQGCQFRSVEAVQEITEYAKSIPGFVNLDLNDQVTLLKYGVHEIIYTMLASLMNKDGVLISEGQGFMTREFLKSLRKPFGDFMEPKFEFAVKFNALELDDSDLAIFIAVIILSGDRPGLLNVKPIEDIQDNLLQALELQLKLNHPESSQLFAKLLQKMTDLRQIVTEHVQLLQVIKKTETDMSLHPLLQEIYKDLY
T4 sequence (P19793 whole entry): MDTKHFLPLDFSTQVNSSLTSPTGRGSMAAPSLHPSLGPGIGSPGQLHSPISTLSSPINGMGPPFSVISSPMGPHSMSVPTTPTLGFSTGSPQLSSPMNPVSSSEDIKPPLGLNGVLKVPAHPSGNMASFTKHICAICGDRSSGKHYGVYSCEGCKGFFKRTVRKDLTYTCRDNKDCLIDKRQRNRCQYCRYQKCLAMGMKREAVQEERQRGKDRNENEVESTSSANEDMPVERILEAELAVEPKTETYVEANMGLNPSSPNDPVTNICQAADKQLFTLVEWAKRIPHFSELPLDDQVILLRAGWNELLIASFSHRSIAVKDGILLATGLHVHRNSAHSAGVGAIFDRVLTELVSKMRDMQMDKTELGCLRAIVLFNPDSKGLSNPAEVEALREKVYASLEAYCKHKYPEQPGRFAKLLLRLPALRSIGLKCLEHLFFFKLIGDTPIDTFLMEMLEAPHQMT
How it was run: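 CV1 cells were transfected, in DMEM with 5% charcoal-stripped FBS, with CMV-driven full PPARγ and RXRα plus a 2×PPRE TK-promoter luciferase reporter. After overnight growth, cells were replated at 15000/well for 4 h, then treated with 0.17 nM–10 μM in half-log dilutions for 24 h. Lysate luminescence was expressed as % of the maximum from 10 μM reference PPARγ agonist and fit to a 4-parameter logistic.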

[5] = Lipophilicity, logP of compound; assay type: physicochemical; settings: octanol/water
[6] = Metabolic stability in human liver microsomes assessed as compound hydrolysis incubated for 30 mins by LC-MS/MS analysis; assay type: ADME, Microsome; settings: read-out: Drug degradation
How it was run: (§2)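 Incubated 30 min with mouse or human liver microsomes. Stability reported as % metabolized.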

[7] = Metabolic stability in mouse liver microsomes assessed as compound hydrolysis incubated for 30 mins by LC-MS/MS analysis; assay type: ADME, Microsome; settings: read-out: Drug degradation; how it was run: as §2
[8] = Clearance in mouse liver microsomes by LC-MS/MS analysis; assay type: ADME, Microsome
[9] = Aqueous solubility of the compound at pH 7.4; assay type: physicochemical; settings: buffer
[10] = target: T1, Voltage-gated inwardly rectifying potassium channel KCNH2; assay: Inhibition of human ERG at 10 to 100 uM; settings: dose 10-100 µM
Mus musculus [11] = assay: Hypoglycemic activity in Balb/c mouse assessed as increase in insulin secretion at 0.03 to 3 mg/kg, po administered 60 mins prior to glucose challenge and measured at 3 to 7 mins by IPGTT; assay type: functional, organism-based; settings: dose 0.03-3 mg/kg
Rattus norvegicus = assay: Hypoglycemic activity in Zucker fatty diabetes mellitus rat model assessed as reduction in blood glucose level administered orally for 21 days and measured at 10 to 60 mins post glucose challenge on day 21 by OGTT; assay type: functional, organism-based; settings: dose 0.03-1 mg/kg, time 21.0 day
Mus musculus [12] = assay: Agonist activity at GPR40 in Balb/c mouse assessed as increase in GLP-1 levels in blood at 30 mg/kg, po measured at 15 to 180 mins by ELISA; assay type: functional, organism-based; settings: filed as agonist, time lower […], time upper 180.0 min

T1 sequence (Q12809 whole entry): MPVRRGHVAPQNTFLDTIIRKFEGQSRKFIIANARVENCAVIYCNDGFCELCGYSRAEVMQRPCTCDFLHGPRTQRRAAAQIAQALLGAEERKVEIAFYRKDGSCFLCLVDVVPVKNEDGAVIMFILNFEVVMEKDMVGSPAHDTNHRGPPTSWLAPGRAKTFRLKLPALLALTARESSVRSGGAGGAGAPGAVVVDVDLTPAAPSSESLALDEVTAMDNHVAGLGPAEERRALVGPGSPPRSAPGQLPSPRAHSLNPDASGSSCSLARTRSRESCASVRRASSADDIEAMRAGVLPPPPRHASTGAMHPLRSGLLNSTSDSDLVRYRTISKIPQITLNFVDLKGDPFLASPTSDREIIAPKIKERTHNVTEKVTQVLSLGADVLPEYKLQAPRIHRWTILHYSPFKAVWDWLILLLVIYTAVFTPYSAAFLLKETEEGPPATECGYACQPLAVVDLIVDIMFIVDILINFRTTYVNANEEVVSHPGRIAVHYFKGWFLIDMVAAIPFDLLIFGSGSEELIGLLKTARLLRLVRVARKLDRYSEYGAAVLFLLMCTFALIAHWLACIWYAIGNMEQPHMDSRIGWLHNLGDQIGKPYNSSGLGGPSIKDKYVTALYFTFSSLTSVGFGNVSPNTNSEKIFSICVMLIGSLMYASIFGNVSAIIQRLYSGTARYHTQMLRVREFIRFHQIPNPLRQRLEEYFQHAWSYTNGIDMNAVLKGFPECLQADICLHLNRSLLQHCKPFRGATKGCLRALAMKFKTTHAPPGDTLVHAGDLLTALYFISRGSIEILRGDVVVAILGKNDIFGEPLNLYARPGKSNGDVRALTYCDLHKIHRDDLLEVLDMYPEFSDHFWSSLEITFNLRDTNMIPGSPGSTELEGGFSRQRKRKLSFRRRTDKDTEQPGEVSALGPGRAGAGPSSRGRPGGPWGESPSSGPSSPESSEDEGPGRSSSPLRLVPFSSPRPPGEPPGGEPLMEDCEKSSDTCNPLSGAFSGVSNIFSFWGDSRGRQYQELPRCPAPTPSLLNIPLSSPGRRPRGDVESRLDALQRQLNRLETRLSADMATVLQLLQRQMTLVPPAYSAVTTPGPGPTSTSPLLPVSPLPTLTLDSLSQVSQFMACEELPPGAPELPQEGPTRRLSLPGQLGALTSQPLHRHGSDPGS

Row | Compound | IC50 [1] | Drug metabolism [2] | EC50 [3] | Emax [4] | EC50 (RXR alpha/PPAR gamma) | logP [5] | metabolised at 0.5 h [6] | metabolised at 0.5 h [7] | CLH [8] | solubility [9] | inhibition (INH) [10] | Activity (Mus musculus [11]) | Activity (Rattus norvegicus) | Activity (Mus musculus [12])
1 | CC#C[C@@H](CC(=O)O)c1ccc(OCc2ccc(CN3CCC4(CCc5ccccc54)CC3)s2)cc1 | > 10 µM | Metabolite_Detected | > 10 µM | 2% | > 10 µM | 5 | 44% | 98% | 0.288 h⁻¹ | 89 µM (≈ 44.5 µg/mL) | Not Active | Active | Dose-dependent effect | Active
2 | CC#C[C@@H](CC(=O)O)c1ccc(OCc2ccc(CN3CCC4(C=Cc5ccccc54)CC3)s2)cc1 | – | Metabolite_Detected | – | – | – | – | – | – | – | – | – | – | – | –
3 | CC#C[C@@H](CC(=O)O)c1ccc(OCc2ccc(CN3CCC4(C=Cc5ccccc54)CC3)cc2)cc1 [LY2881835] | > 10 µM | Metabolite_Detected | > 10 µM | 5% | > 10 µM | 4.9 | 38% | 79% | 0.131 h⁻¹ | 61 µM (≈ 30 µg/mL) | Not Active | Active | Dose-dependent effect | Active
4 | CC#C[C@@H](CC(=O)O)c1ccc(OCc2ccc(CN3CCCc4cccc(OC)c43)s2)cc1 | > 10 µM | Metabolite_Detected | > 10 µM | 1% | > 10 µM | 5.2 | 24% | 38% | 0.022 h⁻¹ | > 100 µM | Not Active | Active | Dose-dependent effect | Active
